Data as given in publication PMC2788160 (Nutrition Research and Practice, 2009).

What was measured:
[1] = test system: Caco-2 cell monolayer; assay: Apical-to-basolateral uptake in Caco-2 differentiated monolayer; format: in vitro ADME, human; conditions: for Conc. of aloe-emodin in basolateral side / Conc. of aloin in basolateral side: 1 hr, 37℃; for Absorption percent: Caco-2 cells over 1 hour
Method in brief: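 Caco-2 (passages 26-48; high-glucose DMEM, 10% FBS, 1% nonessential amino acids) on Transwell inserts at 5×10^4 cells/cm2, 18-24 days; TEER >550 Ω·cm2. Apical compound at 5, 10, 50 µM final (DMSO, diluted in HBSS, pH 6.0); basolateral HBSS pH 7.4; 1 hr, 37℃. C18 HPLC with/without sulfatase H-5 (45 min, 37℃) gives parent and conjugates; % absorption = basolateral×100/apical concentration.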

[2] = test system: everted gut sac (rat small intestine); assay: Everted gut sac model uptake into serosal side; format: in vitro ADME; conditions: 10 µM, 1 hr; Fig. 2
Method in brief: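 Rats fasted overnight; small intestine flushed with 0.9% NaCl, everted in warm oxygenated TC 199 medium, filled, cut into ~2.5 cm sacs from upper/mid-jejunum (12-15 per experiment). Sacs incubated 1 hr, 37℃ in 6 ml oxygenated medium with 10 µM compound; serosal fluid collected, volume from sac weights. HPLC with/without sulfatase (difference = conjugates); uptake per mg tissue protein (modified Lowry, BSA standard).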

O=C1c2cccc(O)c2C(=O)c2c(O)cc(CO)cc21 [aloe-emodin]
Conc. of aloe-emodin in basolateral side ([1]; 5 μM apical treatment): 0.13 nmol/cm^2 culture area
Conc. of aloe-emodin in basolateral side ([1]; 10 μM apical treatment): 0.86 nmol/cm^2 culture area
Conc. of aloe-emodin in basolateral side ([1]; 50 μM apical treatment): 2.51 nmol/cm^2 culture area

CC(=O)Cc1cc(=O)c2c(C)cc(O)c([C@@H]3O[C@H](CO)[C@@H](O)[C@H](O)[C@H]3O)c2o1 [aloesin]
% absorption in everted gut sac compared to Caco-2 monolayer [2]: more aloesin were shown to be absorbed in the gut sac compared to the Caco-2 monolayer
Absorption percent ([1]; 5 μM): 7.61%
Absorption percent ([1]; 10 μM): 13.64%
Absorption percent ([1]; 50 μM): 8.14%

O=C1c2c(O)cccc2C([C@@H]2O[C@H](CO)[C@@H](O)[C@H](O)[C@H]2O)c2cc(CO)cc(O)c21 (stereo partly shown) [aloin]
Conc. of aloin in basolateral side ([1]; 5 μM apical treatment): 0.11 nmol/cm^2 culture area
Conc. of aloin in basolateral side ([1]; 10 μM apical treatment): 0.42 nmol/cm^2 culture area
Conc. of aloin in basolateral side ([1]; 50 μM apical treatment): 1.99 nmol/cm^2 culture area
